FLuc inhib CS: firefly luciferase enzyme inhibitors, primary screen, artefact control for luciferase-based inhibitor screens, biochemical, luminescence, ATPLite; inhibition, % at 10 µM; 10 min; Luciferin 4-monooxygenase (Photinus pyralis), P08659; 1.5% of 200,000 active;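 active = inhibition above about 50% when tested at 10 µM, limit read from the data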
Target sequence (P08659 whole entry, looked up): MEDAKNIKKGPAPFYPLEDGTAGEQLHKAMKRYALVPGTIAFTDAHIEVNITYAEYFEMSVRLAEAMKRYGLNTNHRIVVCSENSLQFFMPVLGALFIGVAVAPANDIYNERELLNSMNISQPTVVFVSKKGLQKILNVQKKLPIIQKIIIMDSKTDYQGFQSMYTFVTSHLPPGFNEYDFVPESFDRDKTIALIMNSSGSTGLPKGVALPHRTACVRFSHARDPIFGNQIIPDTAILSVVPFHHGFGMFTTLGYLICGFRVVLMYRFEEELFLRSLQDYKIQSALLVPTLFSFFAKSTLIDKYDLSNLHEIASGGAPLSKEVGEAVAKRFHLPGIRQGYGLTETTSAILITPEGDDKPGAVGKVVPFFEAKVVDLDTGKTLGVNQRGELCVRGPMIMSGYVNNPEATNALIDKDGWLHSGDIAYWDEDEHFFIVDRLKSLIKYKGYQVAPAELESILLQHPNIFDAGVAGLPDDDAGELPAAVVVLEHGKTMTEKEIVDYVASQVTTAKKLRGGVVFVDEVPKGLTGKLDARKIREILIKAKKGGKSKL
PPC-1+TRAIL kill: compounds killing PPC-1 cancer cells with TRAIL present, primary screen, TRAIL potentiator project, ATPLite luminescence, uHTS; AID 1443, 2008; PPC-1 cells + TRAIL, ATPLite viability luminescence; 0.41% of 220,000 active; cell killing (% activity), % at 4 µM or 5 µM;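 active = cell killing above 50% in the first pass at 4 µM, then a duplicate retest at 5 µM averaging 50% or more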;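 also: plate controls were cells with TRAIL plus DMSO for no effect and medium-only wells lacking cells for full effect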
FLuc stim CS: FLuc activators, initial screening, artefact control for FLuc-dependent activation tests, biochemical, ATPlite luminescence. ATPlite luciferase biochemical, 10 min; 0 = ATP-free wells, 1 = DMSO control. activation factor at 10 µM. 200,000 tested, under 10 active;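 active = luciferase activation factor, scaled between plate controls, of at least 2 with compound at 10 µM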
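System: cell-free luciferase reagent; medium: PBS as buffer for the ATP substrate; doses: test compounds dosed from 2 mM stocks in 100% DMSO; incubation: 10 min, room temperature; measured by: luminescence from luciferase reaction; read-out: luciferase activation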
C8 TRAIL sens: viability loss with TRAIL in NB7+C8 cells, primary screen, TRAIL sensitizer project, cell-based, ATPlite luminescence; 1% of 360,000 active; inhibition (viability loss, TRAIL sensitization), % at 10 µM;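 active = compounds causing at least 50% loss of cell viability in the single-dose screen, relative to plate controls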
Starred values were filed as active, the others as inactive; . = no result shown. In the library only some 1.5% were active in any assay of this set; here they are far more common.

SMILES	FLuc inhib CS	PPC-1+TRAIL kill	FLuc stim CS	C8 TRAIL sens
Cc1cccc(NC(=O)c2cnc3sccn3c2=O)c1C	20	33	0.8	20
COc1ccccc1NC(=O)CSc1ccc(-c2ccc(-n3ccnc3)cc2)nn1	.	.	.	51*
COc1ccc(OC)c(NC(=O)c2nc(S(=O)(=O)Cc3ccccc3)ncc2Cl)c1	.	.	.	96*
CSc1ccc(CN2CCC(N3CCC(C(=O)NC4CC4)CC3)CC2)cc1	.	.	.	0
C/C(=N\NC(=O)c1c[nH]c2ccccc12)c1ccccn1	38	29	0.6	20
O=C(O)c1cccc(NC2=C(Cl)C(=O)c3ccccc3C2=O)c1	2	24	1	8
CN1CC(=O)N2C(c3ccc(Cl)cc3)c3[nH]c4ccccc4c3C[C@H]2C1=O (some centres undefined)	.	.	.	55*
O=C(NC(=S)Nc1ccc(Br)cn1)c1cccs1	72*	17	0.3	65*
C/C(=N/NC(=O)c1ccc(C(C)(C)C)cc1)c1ccccn1	.	.	.	28
COc1ccc(C(=O)CN2C(=O)c3ccccc3S2(=O)=O)cc1Br	.	.	.	20
CCN(CC)C(=O)C1=C(C)N(CCC2=CCCCC2)C(=O)C(CC(=O)NCCN2CCOCC2)C1 (centres undefined)	.	.	.	-7
CC(C)Cc1ccc(C(C)CC2=CCC(CN(C)C)C2=O)cc1 (centres undefined)	.	.	.	91*
CCOc1ccc(N=CNc2ccc(OCC)cc2)cc1	.	.	.	4
Cc1nc2ccccn2c1C(=O)Nc1ccc2c(c1)OCCO2	54*	27	0.5	25
O=C(Nc1nc2n(n1)C(c1ccccc1)C=C(c1ccccc1)N2)c1ccco1 (centres undefined)	-2	9	1	4
O=C(COc1ccccc1F)Nc1nnc(-c2ccncc2)s1	-2	0	1	16
COc1ccc(-c2c(NC(=O)c3ccco3)oc3c(C)cccc3c2=O)cc1	.	.	.	-6
CCOC(=O)Cc1cc(=O)n2[nH]c(-c3ccc(C)cc3)cc2n1	54*	24	0.5	14
O=C1c2ccccc2NC(c2ccc3c(c2)OCCO3)N1c1ccc2c(c1)OCCO2 (centres undefined)	18	42	0.8	64*
Cc1cc(C2=NNC(=NC3CC3)SC2)c(C)n1-c1ccccc1F	96*	64*	0	95*
Cc1ccc(NC(=O)N(CCC(=O)O)Cc2ccccc2)cc1	.	20	.	-2
CCn1nc(C(=O)OCC(=O)c2ccc(F)cc2)c2ccccc2c1=O	-3	.	1	-11
Cc1cccc(/C(N)=N/OC(=O)c2cccnc2)c1	64*	21	0.4	3
CCCNC(=O)c1onc(CSc2ccc(F)cc2)c1C(=O)NCC1CC1	.	.	.	0
CN(C(=O)c1ccncc1)C1CC(C)(C)N(O)C(C)(C)C1	0	15	1	-13
SMILES	FLuc inhib CS	PPC-1+TRAIL kill	FLuc stim CS	C8 TRAIL sens
Cc1ccc(C)c(NC(=S)NC(NC(=O)Cc2cccc3ccccc23)C(Cl)(Cl)Cl)c1 (centres undefined)	-4	18	1	85*
Brc1ccc2ncnc(NCc3ccccc3)c2c1	-6	30	1.1	14
O=C(Nc1ccc2c(c1)CCC2)c1ccc(F)cc1	70*	35	0.3	52*
CC(=O)c1cccc(NC(=O)CSc2ccc(-c3ccc4c(c3)OCO4)nn2)c1	21	28	0.8	64*
O=C(Nc1cccc(O)c1)c1cc(-c2ccco2)on1	76*	26	0.2	1
COc1ccc(/C=C/C(=O)Nc2ccccc2C(=O)O)cc1OC	54*	24	0.5	29
COc1cccc(C(=O)/C=C/Nc2ccc(NC(C)=O)cc2)c1	28	-5	0.7	5
O=C(OCc1ccccc1)c1ccc(NCc2cc(O)ccc2O)cc1	.	.	.	90*
O=C(Nc1ccc2c(c1)OCO2)c1cc(C2CCCCN2C(=O)c2ccc3ccccc3c2)on1 (centres undefined)	.	.	.	-7
O=C1NC[C@H](CCCCN2C[C@H](Cc3ccc(O)cc3)N(CCc3ccc(O)cc3)C(=O)C2=O)N(CCc2ccccc2)C1=O	.	.	.	1
CCOc1ccccc1NC(=O)c1nc(S(=O)(=O)Cc2cccc(C)c2)ncc1Cl	.	.	.	93*
Cn1nc(C(=O)Nc2ccc3c(c2)OCCO3)cc1C(=O)O	65*	30	0.4	47
Cc1ccc(NC(=O)c2ccc3c(c2)C(=O)N(CC2CCCO2)C3=O)cc1C (centres undefined)	11	32	0.9	9
CCn1cc(C(=O)NCCc2ccccc2)c(=O)c2cc(S(=O)(=O)N3CCCC3)ccc21	-3	17	1	-2
Cc1ccc(/C=N/NC(=O)c2cc(C)oc2C)cc1	.	44	.	50*
O=C(O)CCCNS(=O)(=O)c1ccc(F)cc1	-4	12	1	-19
Cc1ccc(C)c(NC2CCCCC2NS(=O)(=O)c2ccccc2)c1 (centres undefined)	.	.	.	10
CCOC(=O)N1N=C(c2ccc(C)cc2)CC1(O)C(F)(F)F (centres undefined)	54*	28	0.5	18
Nc1c(Cl)ncnc1N/N=C/c1ccnc2ccccc12	53*	40	0.5	10
Cc1[nH]n(-c2ccccc2)c(=O)c1/C=N\NC(=O)C1COc2ccccc2O1 (centres undefined)	93*	72*	0.1	85*
Nc1nc(N)c2cc(S(=O)(=O)c3ccc4ccccc4c3)ccc2n1	.	.	.	72*
CCOc1ccc2nc(NC(=O)CN3CCOCC3)sc2c1	61*	-6	0.4	-4
CN(C)c1ccc(/C=N/N=C2/NC(=O)/C(=C/c3ccc([N+](=O)[O-])cc3)S2)cc1	89*	54*	0.1	87*
O=C(Nc1ccc2c(c1)OCCO2)c1ccccc1	.	.	.	51*
Nc1c(N(CCC2=CCCCC2)C(=O)Cc2ccc(F)cc2)c(=O)[nH]c(=O)n1Cc1ccccc1	.	.	.	-15
SMILES	FLuc inhib CS	PPC-1+TRAIL kill	FLuc stim CS	C8 TRAIL sens
O=C(Nc1ccc(N2CCN(C(=O)c3ccccc3)CC2)c(Cl)c1)c1ccco1	-5	28	1.1	19
CC(C)(C)c1ccc2c(c1)OC(C(=O)N/N=C\c1ccc[nH]1)CO2 (centres undefined)	.	.	.	61*
CCCc1nc(SCC(=O)N2CCC(C)CC2)c2c(=O)n(C)c(=O)n(C)c2n1	.	9	.	19
Cc1cc(C)c(C)c(OCC(=O)O/N=C(\N)c2ccccn2)c1	-2	30	1	2
CC1=C(C(=O)OC(C)C)C(c2ccc(C)o2)C(C(=O)OC(C)C)=C(C)N1	.	13	.	3
CC(C)(C)OC[C@H](NC(=O)c1[nH]cnc1C(=O)Nc1ccccc1F)C(=O)OC(C)(C)C	.	.	.	60*
Cc1cc(C(=O)N2CCCC(N3CCN(c4cccc(C(F)(F)F)c4)CC3)C2)c(C)o1 (centres undefined)	.	.	.	26
CCOC(=O)/C=C/C(=O)N1CCc2ccccc21	19	16	0.8	-10
COc1cccc(O)c1CN1CCCC(C(=O)c2cccc(C(F)(F)F)c2)C1 (centres undefined)	-4	40	1	7
COc1ccc(/C=N\NC(=O)c2ccc([N+](=O)[O-])cc2)cc1COc1c(F)c(F)cc(F)c1F	.	.	.	10
O=C(CN(Cc1ccccc1)C(=O)CCl)c1cccc(Br)c1	.	.	.	97*
O=C(NC(=S)Nc1ccc(Cl)cn1)C(c1ccccc1)c1ccccc1	1	23	1	4
Cc1ccc(Cn2ncc(Cl)c(Cl)c2=O)cc1	-11	15	1.1	91*
CCOc1ccc(-c2nnc(-c3ccccc3)o2)cc1	75*	27	0.3	58*
CCCC(=O)N(Cc1cc(=O)[nH]c2ccccc12)c1cccc(C)c1	.	.	.	8
Oc1cc(NCc2ccc(F)cc2)cc2cccnc12	.	.	.	54*
CC1(C(=O)N/N=C/c2c(F)c(F)c(F)c(F)c2F)CC1(Cl)Cl (centres undefined)	.	.	.	77*

Bioassay records as filed in PubChem.
